# Most compounds without a hit are left out; they make up all but 1.3% or so of the library.
# DDE Tn7 FP inh: DD(E)-Tn7 binding inhibition, primary FP screen; FP displacement of FITC-Tn7 peptide from fibrin DD(E); 0% = median of compound wells per plate; inhibition, % at 8.3 µM; hit rate 0.13% among 370,000;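 active = inhibition above the mean of compounds falling within the control limits plus 3 SD of them, cut at about 14% in these data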
# Target sequence (P02675 whole entry, looked up): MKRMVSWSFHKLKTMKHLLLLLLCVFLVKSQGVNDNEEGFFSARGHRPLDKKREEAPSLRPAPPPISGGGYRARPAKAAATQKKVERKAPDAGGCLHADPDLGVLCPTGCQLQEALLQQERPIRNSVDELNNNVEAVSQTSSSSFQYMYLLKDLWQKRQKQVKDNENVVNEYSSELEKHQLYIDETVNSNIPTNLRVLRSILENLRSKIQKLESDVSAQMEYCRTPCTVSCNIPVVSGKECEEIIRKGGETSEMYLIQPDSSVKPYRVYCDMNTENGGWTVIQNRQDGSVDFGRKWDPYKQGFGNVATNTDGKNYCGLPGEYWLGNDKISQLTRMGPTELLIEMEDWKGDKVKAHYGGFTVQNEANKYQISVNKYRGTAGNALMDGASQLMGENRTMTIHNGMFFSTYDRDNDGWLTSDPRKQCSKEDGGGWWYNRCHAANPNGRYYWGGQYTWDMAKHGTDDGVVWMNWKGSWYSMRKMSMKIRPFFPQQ
#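 Assay system: Human fibrin DD(E) protein | Medium: Tris buffer with calcium and detergent, pH 7.8 | Reagent: 0.1 µM fluorescent Tn7 | Compound dosing: Single point at 8.3 µM | Times: 10 min preincubation, 3 h with tracer, room temperature | Detection: Fluorescence polarization of the labelled Tn7 tracer | Controls: Aha-Tn7 high control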
# CRFBP-R2 block: antagonists of CRF-binding protein/CRF-R2 receptor complex; HEK293 CRF-R2/CRF-BP, CRF-induced calcium fluorescence; inhibition, % at 11.8 µM; hit rate 0.59% among 350,000;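 active = inhibition of the ligand-induced calcium signal above about 50% at the single tested concentration, limit read from the data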
# DDE Tn6 FP inh: disrupts Tn6 cyclic peptide binding to fibrin D-Dimer-E complex; inhibition, % at 8.3 µM; hit rate 0.21% among 370,000; Fibrin DD(E) TRITC-Tn6 fluorescence polarization displacement; P02675; AID 720509;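 active = inhibition above a per-campaign cutoff: mean of compounds within control limits plus 3 SD, cut at about 15% in these data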
# CRFBP-R2 agonist: agonists of human CRF-binding protein/CRF-R2 receptor complex | HEK293 CRF-R2/CRF-BP, calcium dye fluorescence (FLIPR); percent of saturating CRF peptide response | activation, % at 13.2 µM | hit rate 0.46% among 350,000;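 active = activation of at least 50%, plus an integration ratio under a set limit after plate pattern correction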
# Hits are given with their value; 0 = inactive; - = no result shown.
SMILES,DDE Tn7 FP inh,CRFBP-R2 block,DDE Tn6 FP inh,CRFBP-R2 agonist
CCCN1C(=O)S/C(=C\c2ccc(N3CCOCC3)o2)C1=O,0,0,0,0
Cc1nc(-c2c(C(F)(F)F)noc2-c2ccc(O)cc2O)cs1,0,54.2,0,0
Fc1ccc(-c2cc(C(F)(F)C(F)F)[nH]n2)cc1,0,0,0,77.5
CSc1ccc(/C=C(/NC(=O)c2ccc(C)cc2)C(=O)Nc2cccc(F)c2)cc1,0,137,0,0
C[C@@H]1CCCN1c1ccc2c(c1)O[C@H]1CCN(C1)S2(=O)=O,0,-,0,-
Cc1ccc(C)c(NC(=S)Nc2ncccc2C)c1,0,124.2,0,0
CCCn1c(C(C)NS(=O)(=O)c2ccccc2)n[nH]c1=S (stereo not given),0,62.2,0,0
Cc1ccc2c(c1)C1CS(=O)(=O)N(CC(C)C)C(=O)N1C2 (stereo not given),0,-,0,-
Cc1c(C)c2ccc(O)c(CN3CCN(C)CC3)c2oc1=O,0,0,0,0
Cc1ccc(C)c(C(C)NC(=O)c2ccccc2Br)c1 (stereo not given),0,64,0,0
O=C(O)CN1C(=O)/C(=C/c2ccc(N3CCCCC3)o2)SC1=S,0,0,0,0
CCOC(=O)c1oc2cccc(O)c2c1C,0,0,0,0
O=C(NCc1ccccc1Br)c1cccc2c1C(=O)c1ccc(N3CCC(Cc4ccccc4)CC3)cc1S2(=O)=O,-,0,-,61
Cc1ccc(-n2c(SC/C=C/c3ccccc3)nnc2-c2cccs2)cc1,0,-,0,-
O=C(NC1CCCCC1)NS(=O)(=O)c1ccc2c(c1)CCC2,0,63,0,0
COCCCn1c(SCC(=O)Nc2ccccc2F)nnc1-c1ccoc1C,0,103,0,0
CCc1ccc(NC(=O)Cn2nc(C(=O)O)c3ccccc3c2=O)cc1,0,58,0,0
O=C(NCCc1ccc(F)cc1)c1ccc([N+](=O)[O-])cc1,0,0,0,0
Cn1c(=O)c(C(=O)COc2ccc(C#N)cc2)c(N)n(Cc2ccccc2)c1=O,0,0,0,55
CCOC(=O)C1=C(Cc2ccc(OC)cc2)C(=O)c2ccccc2C1=O,-,0,-,61
COC(=O)c1cc(-c2ccc3ccccc3c2)c(=O)n2c1CCC2,0,-,0,-
CC(C(=O)Nc1ccc2c(c1)OCO2)c1ccc([N+](=O)[O-])cc1 (stereo not given),0,0,0,0
COC(=O)[C@]12C[C@H](CC(=O)NCc3ccc(C)o3)C(=O)N(Cc3ccc4c(c3)OCO4)C1=C[C@H](C(C)C)O[C@@H]2C1CC1,0,-,0,-
COCCOC(=O)/C(=C/c1ccc(OC(=O)c2ccccc2)cc1)C(C)=O,-,0,-,57.2
Cc1nnc(NC(=O)c2sc3nc(-c4cccs4)cc(C(F)(F)F)c3c2N)s1,0,0,0,213
SMILES,DDE Tn7 FP inh,CRFBP-R2 block,DDE Tn6 FP inh,CRFBP-R2 agonist
O=c1cc(-c2ccc([N+](=O)[O-])cc2)nc2cc(-c3ccc(F)cc3)[nH]n12,0,75,0,0
COc1cccc(NC(=O)COC(=O)c2ccccc2C(=O)N2CCN(c3ccccc3)CC2)c1,0,69,0,0
Cc1cccc(CSc2ccc3nnc(-c4cccs4)n3n2)c1,0,63,0,0
CC1C(=O)C(C)C(c2ccc(Br)cc2)NC1c1ccc(Br)cc1 (stereo not given),0,0,0,0
COc1ccc(S[C@]2(C(=O)N3CCN(c4ncccn4)CC3)CC(=O)N(S(=O)(=O)c3ccc(F)cc3)[C@@H]2c2ccc(OC)cc2)cc1,0,-,0,-
COc1ccc(C(=O)C=Cc2ccc3c(c2)OCO3)cc1OC,0,0,0,0
CCOc1cc(/C=C2/SC(=S)NC2=O)ccc1OC(=O)c1ccco1,0,68.9,0,0
CCOC(=O)N1CCN(C(=O)C[C@@H]2C(=O)N(CCc3ccc(Cl)cc3)/C3=C/CCCCC[C@@]32C(=O)OCC)CC1,0,-,0,-
FC(F)(F)c1cccc(N2CCN(C3=Nc4ccccc4Sc4ccccc43)CC2)c1,0,-,0,-
COc1ccc(-c2ccc(C3C(C#N)=C(N)Oc4n[nH]c(C)c43)o2)cc1 (stereo not given),0,0,0,171.2
Nc1nc(CN2CCc3ccccc3C2)nc(Nc2ccccc2)n1,0,74,0,0
CC1CCN(S(=O)(=O)c2ccc(C(C)C)cc2)CC1,0,0,0,90
CCCCNC(=O)NS(=O)(=O)c1ccc(NC(=O)CSc2ncnc3scc(-c4ccc(C)cc4)c23)cc1,0,-,0,-
CCOC(=O)[C@@]12CCCC=C1N(CCc1ccc(Cl)cc1)C(=O)[C@H]2CC(=O)NCc1ccc(OC)c(OC)c1,0,-,0,-
Cc1cccc(C)c1OCC(O)Cn1nnc2ccccc21 (stereo not given),0,65,0,0
Cc1ccc(C2CCC3(CCC(=O)N3CCOC(=O)Nc3ccc(Br)cc3)CC2)cc1 (stereo not given),0,-,0,-
O=C(CCc1nc(-c2ccccc2F)no1)NCCc1cccc(F)c1,0,-,0,-
CCOC(=O)C1CCCN(c2ncnc3c2cnn3-c2ccc(Cl)cc2)C1 (stereo not given),0,0,0,101
Cc1ccc(SCc2noc(-c3c(C)noc3C)n2)cc1,0,52.3,0,0
COc1ccc(Cn2ccc3ccc(-c4ccc5ccn(Cc6ccc(OC)cc6)c5c4)cc32)cc1,0,-,0,-
N/C(CSc1ccc(Cl)cc1)=N\S(=O)(=O)c1ccc(Cl)cc1,0,0,0,0
CC(=O)c1ccc(OCC(O)Cn2nnc3ccccc32)cc1 (stereo not given),0,0,0,0
O=C(NC1CCCCCC1)C1CCN(S(=O)(=O)c2ccc(F)cc2)CC1,0,0,0,0
CC1=NN(C(=O)c2ccc(Br)cc2)C(O)(C(F)(F)OC(F)(F)F)C1 (stereo not given),0,50,0,0
CCCCN1C(=O)/C(=C/C=C2\SCCN2C)SC1=S,0,0,0,81
SMILES,DDE Tn7 FP inh,CRFBP-R2 block,DDE Tn6 FP inh,CRFBP-R2 agonist
O=C(CCc1ccccc1)N[C@H]1[C@@H](OC(=O)c2ccco2)CCC[C@]12C(=O)N(Cc1ccccc1)c1ccccc12,0,-,0,-
O=C(Nc1cccn(Cc2c(Cl)cccc2Cl)c1=O)c1c(Cl)cccc1Cl,0,52.4,0,0
Cc1ccc(S(=O)(=O)N(CC(=O)Nc2ccccc2C(=O)O)c2cccc(Cl)c2C)cc1,0,50,0,0
CCN(CC(=O)Nc1ccc(NC(C)=O)cc1)C(=O)c1ccc(=O)n(C)n1,0,98.4,0,0
Cc1cc(C)cc(NC(=O)OC2CC3CC2[C@H]2CCCCN2[C@H]3Cc2ccccc2)c1 (stereo not given in full),0,-,0,-
CC(=O)N=c1sc(S(N)(=O)=O)nn1C,0,111,0,0
CCOC(=O)c1ccc(N=Cc2nc(-c3ccccc3)oc2OC(C)=O)cc1,0,0,0,0
COc1ccc(CN2CCC(CO)(CCOc3ccccc3)CC2)cc1C,0,88,0,0
Cc1cccc(S(=O)(=O)C(C#N)c2nc3ccccc3nc2N2CCCC2)c1 (stereo not given),0,0,0,64
CN(C(=O)c1cccc(NC(=O)Cc2ccc(NC(=O)C3CCCN(C(=O)CCc4ccccc4)C3)cc2)c1)C1CCCCC1 (stereo not given),0,67,0,0
O=C(COC(=O)c1ccccc1C(=O)N1CCN(c2ccccc2)CC1)Nc1ccccc1,0,0,0,0
CCCCCCc1c[nH]c2ccc(O)c(-c3ccccc3)c12,0,-,0,-
COC(=O)C1CN(Cc2ccc(F)cc2)CCS(=O)(=O)N1Cc1ccc(C(F)(F)F)cc1 (stereo not given),0,-,0,-
